# Results from ChEMBL document CHEMBL4152228, “Structural-based design, synthesis, and antitumor activity of novel alloxazine analogues with potential selective kinase inhibition” (Eur J Med Chem, 2018).
# What was measured:
# [1] = tested on: MCF7; assay: Antiproliferative activity against human MCF7 cells after 72 hrs by MTT assay; assay type: functional, cell-based; details: MCF7, 72 h
# Method in brief: (§1)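 MTT viability assay. Cells grown in RPMI-1640 with 10% heat-inactivated FBS, L-glutamine and 1% penicillin/streptomycin, used within 20 passages. Seeded at 5×10^3 cells/well, left overnight at 37 °C, then exposed to final concentrations of 0.005–50 µM (0.1% DMSO) for up to 72 h. MTT added for 3 h, formazan dissolved in DMSO, absorbance read at 550 nm. IC50 derived relative to untreated controls.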
# [2] = Antiproliferative activity against human WM793B cells after 72 hrs by MTT assay; assay type: functional, cell-based; method in brief: as §1
# [3] = tested on: HCT-116; assay: Antiproliferative activity against human HCT116 cells after 72 hrs by MTT assay; assay type: functional, cell-based; details: HCT-116, 72 h; method in brief: as §1
# [4] = tested on: K562; assay: Antiproliferative activity against human K562 cells after 72 hrs by MTT assay; assay type: functional, cell-based; details: K562, 72 h
# [5] = tested on: A2780; assay: Antiproliferative activity against human A2780 cells after 72 hrs by MTT assay; assay type: functional, cell-based; details: A2780, 72 h; method in brief: as §1
# [6] = tested on: MCF7; assay: Induction of apoptosis in human MCF7 cells assessed as necrotic cells at 10 uM after 72 hrs by annexin V-FITC/propidium iodide staining-based flow cytometric method (reference value: 12.6%); assay type: functional
# [7] = tested on: MCF7; assay: Induction of apoptosis in human MCF7 cells assessed as increase of early apoptotic cells after 72 hrs by annexin V-FITC/propidium iodide staining-based flow cytometric method; assay type: functional, cell-based
# Method in brief: (§2)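 MCF-7 cells treated 72 h at final 1, 5, 10 µM, then annexin V-FITC/PI stained in pH 7.4 HEPES binding buffer and analysed by flow cytometry. Early or late apoptotic cell fraction expressed as percent change versus vehicle control: (sample − control)/control × 100. Triplicates.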
# [8] = tested on: MCF7; assay: Induction of apoptosis in human MCF7 cells assessed as viable cells at 10 uM after 72 hrs by annexin V-FITC/propidium iodide staining-based flow cytometric method (reference value: 76%); assay type: functional; details: MCF7, 72 h, read-out: Activity
# [9] = tested on: MCF7; assay: Induction of apoptosis in human MCF7 cells assessed as late apoptotic cells at 10 uM after 72 hrs by annexin V-FITC/propidium iodide staining-based flow cytometric method (reference value: 2.6%); assay type: functional
# [10] = tested on: MCF7; assay: Induction of apoptosis in human MCF7 cells assessed as late apoptotic cells at 5 uM after 72 hrs by annexin V-FITC/propidium iodide staining-based flow cytometric method (reference value: 2.6%); assay type: functional
# [11] = tested on: MCF7; assay: Induction of apoptosis in human MCF7 cells assessed as viable cells at 5 uM after 72 hrs by annexin V-FITC/propidium iodide staining-based flow cytometric method (reference value: 76%); assay type: functional; details: MCF7, 72 h, read-out: Activity
# [12] = tested on: MCF7; assay: Induction of apoptosis in human MCF7 cells assessed as early apoptotic cells at 10 uM after 72 hrs by annexin V-FITC/propidium iodide staining-based flow cytometric method (reference value: 9%); assay type: functional
# [13] = tested on: MCF7; assay: Induction of apoptosis in human MCF7 cells assessed as early apoptotic cells at 5 uM after 72 hrs by annexin V-FITC/propidium iodide staining-based flow cytometric method (reference value: 9%); assay type: functional
# [14] = tested on: MCF7; assay: Induction of apoptosis in human MCF7 cells assessed as early apoptotic cells at 1 uM after 72 hrs by annexin V-FITC/propidium iodide staining-based flow cytometric method (reference value: 9%); assay type: functional
# [15] = tested on: MCF7; assay: Induction of apoptosis in human MCF7 cells assessed as necrotic cells at 1 uM after 72 hrs by annexin V-FITC/propidium iodide staining-based flow cytometric method (reference value: 12.6%); assay type: functional
# [16] = tested on: MCF7; assay: Induction of apoptosis in human MCF7 cells assessed as viable cells at 1 uM after 72 hrs by annexin V-FITC/propidium iodide staining-based flow cytometric method (reference value: 76%); assay type: functional; details: MCF7, 72 h, read-out: Activity
# [17] = tested on: MCF7; assay: Induction of apoptosis in human MCF7 cells assessed as late apoptotic cells at 1 uM after 72 hrs by annexin V-FITC/propidium iodide staining-based flow cytometric method (reference value: 2.6%); assay type: functional
# [18] = tested on: MCF7; assay: Induction of apoptosis in human MCF7 cells assessed as increase of early apoptotic cells at 1 to 10 uM after 72 hrs by annexin V-FITC/propidium iodide staining-based flow cytometric method relative to control; assay type: functional; method in brief: as §2
# [19] = tested on: MCF7; assay: Induction of apoptosis in human MCF7 cells assessed as necrotic cells at 5 uM after 72 hrs by annexin V-FITC/propidium iodide staining-based flow cytometric method (reference value: 12.6%); assay type: functional
# [20] = target: Protein kinase C beta type (Homo sapiens) (UniProt P05771); assay: Inhibition of PCK-beta2 (unknown origin) at 10 uM by [33P]-ATP radiometric assay
# Method in brief: (§3)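 Radiometric kinase profiling: purified recombinant kinase (~10–50 nM final) with substrate, assay buffer and compound at 10 µM (control 10% DMSO). Started with 33P-ATP (50 µM stock, 0.8 µCi), run 30 min at ambient temperature, then spotted onto P81 phosphocellulose and washed in 1% phosphoric acid. Scintillation counted, no-substrate blank subtracted, single measurement, result given as % change versus control.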
# [21] = target: Hepatocyte growth factor receptor (Homo sapiens) (UniProt P08581); assay: Inhibition of MET (unknown origin) at 10 uM by [33P]-ATP radiometric assay; method in brief: as §3
# [22] = target: Calcium/calmodulin-dependent protein kinase type 1 (Homo sapiens) (UniProt Q14012); assay: Inhibition of CAMK1 (unknown origin) at 10 uM by [33P]-ATP radiometric assay; method in brief: as §3
# [23] = target: Activin receptor type-2A (Homo sapiens) (UniProt P27037); assay: Inhibition of ACVR2A (unknown origin) at 10 uM by [33P]-ATP radiometric assay; method in brief: as §3
# [24] = target: Mitogen-activated protein kinase 3 (Homo sapiens) (UniProt P27361); assay: Inhibition of ERK1 (unknown origin) at 10 uM by [33P]-ATP radiometric assay; method in brief: as §3
# [25] = target: Casein kinase I isoform alpha (Homo sapiens) (UniProt P48729); assay: Inhibition of CK1alpha1 (unknown origin) at 10 uM by [33P]-ATP radiometric assay; method in brief: as §3
# [26] = target: Cyclin-dependent kinase 16 (Homo sapiens) (UniProt Q00536); assay: Inhibition of CDK16 (unknown origin) at 10 uM by [33P]-ATP radiometric assay; method in brief: as §3
# [27] = target: Epidermal growth factor receptor (Homo sapiens) (UniProt P00533); assay: Inhibition of EGFR (unknown origin) at 10 uM by [33P]-ATP radiometric assay; method in brief: as §3
# [28] = target: Calcium/calmodulin-dependent protein kinase type II subunit alpha (Homo sapiens) (UniProt Q9UQM7); assay: Inhibition of CAMK2-alpha (unknown origin) at 10 uM by [33P]-ATP radiometric assay; method in brief: as §3
# [29] = target: Fibroblast growth factor receptor 1 (Homo sapiens) (UniProt P11362); assay: Inhibition of FGFR1 (unknown origin) at 10 uM by [33P]-ATP radiometric assay; method in brief: as §3
# [30] = target: Mitogen-activated protein kinase 8 (Homo sapiens) (UniProt P45983); assay: Inhibition of JNK1 (unknown origin) at 10 uM by [33P]-ATP radiometric assay; method in brief: as §3
# [31] = target: Mast/stem cell growth factor receptor Kit (Homo sapiens) (UniProt P10721); assay: Inhibition of c-KIT (unknown origin) at 10 uM by [33P]-ATP radiometric assay
# Method in brief: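 Radiometric kinase profiling: purified recombinant kinase (~10–50 nM final) with substrate, assay buffer and compound at 10 µM (control 10% DMSO). Started with 33P-ATP (50 µM stock, 0.8 µCi), run 30 min at ambient temperature, then spotted onto P81 phosphocellulose and washed in 1% phosphoric acid.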
# [32] = target: Receptor tyrosine-protein kinase erbB-2 (Homo sapiens) (UniProt P04626); assay: Inhibition of HER2 (unknown origin) at 10 uM by [33P]-ATP radiometric assay; method in brief: as §3
# Sequence of Cyclin-dependent kinase 16 (Homo sapiens) (Q00536 whole entry): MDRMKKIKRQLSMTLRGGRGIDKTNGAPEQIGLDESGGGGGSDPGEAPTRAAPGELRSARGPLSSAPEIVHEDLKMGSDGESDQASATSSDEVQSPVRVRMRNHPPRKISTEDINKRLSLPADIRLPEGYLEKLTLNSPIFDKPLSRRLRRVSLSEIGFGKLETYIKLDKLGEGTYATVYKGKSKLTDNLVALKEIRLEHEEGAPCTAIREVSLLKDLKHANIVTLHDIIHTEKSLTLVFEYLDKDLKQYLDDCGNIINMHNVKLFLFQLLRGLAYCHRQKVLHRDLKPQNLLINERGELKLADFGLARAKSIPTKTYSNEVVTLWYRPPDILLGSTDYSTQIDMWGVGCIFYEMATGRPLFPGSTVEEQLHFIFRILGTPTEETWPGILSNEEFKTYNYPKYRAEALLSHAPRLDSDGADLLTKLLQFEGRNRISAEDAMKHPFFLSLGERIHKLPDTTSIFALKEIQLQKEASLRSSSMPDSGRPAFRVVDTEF
# Sequence of Calcium/calmodulin-dependent protein kinase type II subunit alpha (Homo sapiens) (Q9UQM7 whole entry): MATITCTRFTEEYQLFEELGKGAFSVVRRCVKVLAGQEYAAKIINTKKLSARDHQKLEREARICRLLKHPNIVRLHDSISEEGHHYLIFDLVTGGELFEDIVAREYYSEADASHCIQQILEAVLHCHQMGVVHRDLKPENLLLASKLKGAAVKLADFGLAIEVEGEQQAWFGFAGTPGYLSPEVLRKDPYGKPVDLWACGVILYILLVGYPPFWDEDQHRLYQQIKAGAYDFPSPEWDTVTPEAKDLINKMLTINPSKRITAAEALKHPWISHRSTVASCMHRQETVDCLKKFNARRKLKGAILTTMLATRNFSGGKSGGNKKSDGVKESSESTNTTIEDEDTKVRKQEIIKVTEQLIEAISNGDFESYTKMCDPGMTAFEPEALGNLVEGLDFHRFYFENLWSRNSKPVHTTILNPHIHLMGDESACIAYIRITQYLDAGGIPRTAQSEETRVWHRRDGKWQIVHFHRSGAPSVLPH
# Sequence of Hepatocyte growth factor receptor (Homo sapiens) (P08581 whole entry): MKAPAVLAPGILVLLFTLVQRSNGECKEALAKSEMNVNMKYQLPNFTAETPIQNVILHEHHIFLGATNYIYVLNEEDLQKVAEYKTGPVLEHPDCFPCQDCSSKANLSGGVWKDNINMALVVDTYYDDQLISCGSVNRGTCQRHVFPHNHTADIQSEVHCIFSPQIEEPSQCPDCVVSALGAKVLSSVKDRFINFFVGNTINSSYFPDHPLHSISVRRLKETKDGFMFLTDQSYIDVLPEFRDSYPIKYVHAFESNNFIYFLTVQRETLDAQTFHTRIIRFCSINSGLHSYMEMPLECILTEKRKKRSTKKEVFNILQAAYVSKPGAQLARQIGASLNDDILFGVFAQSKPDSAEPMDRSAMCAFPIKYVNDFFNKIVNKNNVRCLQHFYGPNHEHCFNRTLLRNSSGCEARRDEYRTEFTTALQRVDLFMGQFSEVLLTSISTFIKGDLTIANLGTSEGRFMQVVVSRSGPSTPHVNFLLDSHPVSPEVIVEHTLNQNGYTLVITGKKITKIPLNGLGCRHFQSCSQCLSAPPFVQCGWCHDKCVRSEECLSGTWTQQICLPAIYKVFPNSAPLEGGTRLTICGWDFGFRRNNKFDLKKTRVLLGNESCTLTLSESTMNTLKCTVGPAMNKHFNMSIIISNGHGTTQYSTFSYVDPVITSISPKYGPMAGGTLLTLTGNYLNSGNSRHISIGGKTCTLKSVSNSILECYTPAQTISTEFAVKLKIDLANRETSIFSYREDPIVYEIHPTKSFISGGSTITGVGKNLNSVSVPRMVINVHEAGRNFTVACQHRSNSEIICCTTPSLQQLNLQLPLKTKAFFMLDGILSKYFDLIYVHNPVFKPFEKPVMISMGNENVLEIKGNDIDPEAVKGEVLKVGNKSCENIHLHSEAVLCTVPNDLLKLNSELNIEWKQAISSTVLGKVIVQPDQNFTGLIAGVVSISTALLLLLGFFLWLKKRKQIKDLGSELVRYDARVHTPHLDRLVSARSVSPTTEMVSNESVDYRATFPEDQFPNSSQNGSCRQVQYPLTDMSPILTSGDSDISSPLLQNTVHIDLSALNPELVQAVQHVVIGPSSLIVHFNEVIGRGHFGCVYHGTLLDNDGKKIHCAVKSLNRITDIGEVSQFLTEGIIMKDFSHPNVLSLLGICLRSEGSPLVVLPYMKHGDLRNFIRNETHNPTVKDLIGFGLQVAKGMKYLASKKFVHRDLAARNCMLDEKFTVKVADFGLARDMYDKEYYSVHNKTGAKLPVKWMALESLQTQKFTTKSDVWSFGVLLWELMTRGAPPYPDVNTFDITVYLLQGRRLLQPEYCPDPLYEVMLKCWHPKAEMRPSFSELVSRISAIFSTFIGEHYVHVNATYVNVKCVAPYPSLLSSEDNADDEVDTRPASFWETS
# Sequence of Fibroblast growth factor receptor 1 (Homo sapiens) (P11362 22-822 limits assumed): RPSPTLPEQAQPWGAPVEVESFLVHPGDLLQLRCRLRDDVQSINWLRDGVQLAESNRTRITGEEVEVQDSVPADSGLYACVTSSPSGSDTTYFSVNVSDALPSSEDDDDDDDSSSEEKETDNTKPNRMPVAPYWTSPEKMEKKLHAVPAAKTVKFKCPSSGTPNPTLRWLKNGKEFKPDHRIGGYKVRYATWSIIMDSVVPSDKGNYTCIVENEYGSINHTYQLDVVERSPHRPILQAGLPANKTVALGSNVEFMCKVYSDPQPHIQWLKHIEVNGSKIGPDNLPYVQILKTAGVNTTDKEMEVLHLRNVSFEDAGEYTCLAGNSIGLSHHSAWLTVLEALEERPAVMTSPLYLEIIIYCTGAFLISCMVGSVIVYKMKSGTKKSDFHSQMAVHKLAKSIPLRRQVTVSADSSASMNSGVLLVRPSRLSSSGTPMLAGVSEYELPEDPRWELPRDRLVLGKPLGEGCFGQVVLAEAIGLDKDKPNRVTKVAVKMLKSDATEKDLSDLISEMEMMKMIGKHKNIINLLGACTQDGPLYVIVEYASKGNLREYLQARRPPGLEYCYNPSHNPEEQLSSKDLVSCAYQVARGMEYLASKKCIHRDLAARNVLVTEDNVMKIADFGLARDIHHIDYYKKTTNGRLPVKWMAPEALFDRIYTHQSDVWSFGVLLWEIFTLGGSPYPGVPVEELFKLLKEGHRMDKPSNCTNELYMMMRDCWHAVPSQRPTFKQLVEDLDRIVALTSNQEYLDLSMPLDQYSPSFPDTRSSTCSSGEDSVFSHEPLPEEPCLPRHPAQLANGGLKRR
# Sequence of Epidermal growth factor receptor (Homo sapiens) (P00533 whole entry): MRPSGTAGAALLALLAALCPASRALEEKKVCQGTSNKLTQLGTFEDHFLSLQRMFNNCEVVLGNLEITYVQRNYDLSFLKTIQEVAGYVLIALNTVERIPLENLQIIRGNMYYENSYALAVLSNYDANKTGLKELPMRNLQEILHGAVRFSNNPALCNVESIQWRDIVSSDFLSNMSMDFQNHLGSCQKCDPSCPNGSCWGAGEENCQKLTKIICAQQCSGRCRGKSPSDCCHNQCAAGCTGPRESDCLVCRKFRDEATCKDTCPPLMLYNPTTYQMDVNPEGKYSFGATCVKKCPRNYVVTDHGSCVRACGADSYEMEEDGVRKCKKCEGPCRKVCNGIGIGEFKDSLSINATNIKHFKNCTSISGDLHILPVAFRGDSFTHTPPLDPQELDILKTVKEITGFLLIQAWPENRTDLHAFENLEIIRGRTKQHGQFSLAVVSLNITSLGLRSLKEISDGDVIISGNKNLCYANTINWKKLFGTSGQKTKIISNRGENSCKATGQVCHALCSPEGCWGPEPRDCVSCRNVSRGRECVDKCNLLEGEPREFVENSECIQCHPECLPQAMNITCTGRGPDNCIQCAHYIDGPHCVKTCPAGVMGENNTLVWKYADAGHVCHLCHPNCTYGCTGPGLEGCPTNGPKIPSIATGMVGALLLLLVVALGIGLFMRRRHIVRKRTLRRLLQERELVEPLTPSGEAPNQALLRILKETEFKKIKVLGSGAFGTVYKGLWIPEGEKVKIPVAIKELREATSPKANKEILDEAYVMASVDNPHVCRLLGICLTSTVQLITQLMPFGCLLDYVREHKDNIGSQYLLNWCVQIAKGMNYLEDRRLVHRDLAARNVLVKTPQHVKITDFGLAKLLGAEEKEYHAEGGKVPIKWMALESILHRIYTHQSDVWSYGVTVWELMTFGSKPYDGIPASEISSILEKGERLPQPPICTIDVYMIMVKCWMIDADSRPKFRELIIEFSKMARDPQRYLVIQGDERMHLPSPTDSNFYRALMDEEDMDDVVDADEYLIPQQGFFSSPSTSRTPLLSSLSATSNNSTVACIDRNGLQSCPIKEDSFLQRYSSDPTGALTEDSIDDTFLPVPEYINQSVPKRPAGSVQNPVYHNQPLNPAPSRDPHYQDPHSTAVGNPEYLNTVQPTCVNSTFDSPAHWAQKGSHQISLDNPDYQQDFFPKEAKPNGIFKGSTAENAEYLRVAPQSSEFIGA
# Sequence of Calcium/calmodulin-dependent protein kinase type 1 (Homo sapiens) (Q14012 whole entry, looked up): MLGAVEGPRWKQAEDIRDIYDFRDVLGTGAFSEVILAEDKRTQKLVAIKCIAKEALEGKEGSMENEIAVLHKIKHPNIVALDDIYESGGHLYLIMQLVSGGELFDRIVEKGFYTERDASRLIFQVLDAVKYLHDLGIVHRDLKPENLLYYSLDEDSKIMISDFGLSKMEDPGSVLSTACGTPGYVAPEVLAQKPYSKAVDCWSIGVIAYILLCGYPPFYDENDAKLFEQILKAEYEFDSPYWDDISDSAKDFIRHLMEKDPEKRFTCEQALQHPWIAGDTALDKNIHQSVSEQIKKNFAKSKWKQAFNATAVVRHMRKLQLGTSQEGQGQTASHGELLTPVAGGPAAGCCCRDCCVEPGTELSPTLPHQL
Structure (SMILES),IC50 [1],IC50 [2],IC50 [3],IC50 [4],IC50 [5],further results
Cc1ccc2nc3nc(NCCO)[nH]c(=O)c3cc2c1,170 nM,–,–,–,–,–
Cc1ccc2nc3nc(NCc4ccc(CN5CCCCC5)cc4)[nH]c(=O)c3cc2c1,2340 nM,11 µM,7.23 µM,15.9 µM,1520 nM,–
COc1ccc2nc3nc(NCc4ccc(CN(C)C)cc4)[nH]c(=O)c3nc2c1,550 nM,> 50 µM,1.3 µM,> 50 µM,700 nM,Activity [6]: 5.9%; Activity [7]: Dose-dependent effect; viability at 10 µM [8]: 60%; Activity [9]: 12%; Activity [10]: 7.9%; viability at 5 µM [11]: 67.4%; Activity [12]: 22.1%; Activity [13]: 17%; Activity [14]: 11.7%; Activity [15]: 16.2%; viability at 1 µM [16]: 67.3%; Activity [17]: 4.8%; fold change (FC) [18]: 2; Activity [19]: 7.7%
Cc1ccc(NC(=O)c2ccc(CN3CCN(C)CC3)cc2)cc1Nc1nccc(-c2cccnc2)n1 [IMATINIB],7120 nM,–,19.7 µM,3.43 µM,8900 nM,inhibition [20]: 10%; inhibition [21]: 10%; inhibition [22]: 10%; inhibition [23]: -2%; inhibition [24]: -2%; inhibition [25]: 11%; inhibition [26]: 10%; inhibition [27]: 9%; inhibition [28]: 1%; inhibition [29]: 1%
Cc1ccc2nc3nc(NCc4ccc(CN5CCN(C)CC5)cc4)[nH]c(=O)c3cc2c1,530 nM,10.5 µM,0.82 µM,13.5 µM,320 nM,inhibition [20]: 3%; inhibition [21]: 18%; inhibition [30]: -4%; inhibition [22]: 18%; inhibition [24]: 5%; inhibition [26]: -1%; inhibition [27]: 12%; inhibition [31]: 36%; inhibition [28]: 0%; inhibition [32]: 4%; inhibition [29]: 50%
COc1ccc2nc3nc(NCc4ccc(CN5CCOCC5)cc4)[nH]c(=O)c3cc2c1,3130 nM,49.1 µM,5.22 µM,23.2 µM,2890 nM,–
CN1CCN(Cc2ccc(CNc3nc4nc5ccc(Cl)cc5cc4c(=O)[nH]3)cc2)CC1,620 nM,> 50 µM,0.72 µM,26.8 µM,540 nM,inhibition [20]: 5%; inhibition [21]: 9%; inhibition [30]: -5%; inhibition [22]: 14%; inhibition [24]: 6%; inhibition [26]: 11%; inhibition [27]: 16%; inhibition [31]: 60%; inhibition [28]: -6%; inhibition [32]: 8%; inhibition [29]: 37%
COc1ccc2nc3nc(NC(C)c4ccccc4)[nH]c(=O)c3nc2c1 (stereo not given),5730 nM,> 50 µM,5.78 µM,> 50 µM,4830 nM,–
O=c1[nH]c(NCc2ccc(CN3CCOCC3)cc2)nc2nc3ccccc3nc12,1490 nM,> 50 µM,1.53 µM,> 50 µM,2010 nM,–
COc1ccc(CCN2CCC(Nc3nc4nc5ccc(OC)cc5nc4c(=O)[nH]3)CC2)cc1,800 nM,33.1 µM,0.93 µM,17.3 µM,900 nM,–
CS(=O)(=O)CCNCc1ccc(-c2ccc3ncnc(Nc4ccc(OCc5cccc(F)c5)c(Cl)c4)c3c2)o1 [LAPATINIB],6800 nM,–,10.1 µM,–,10400 nM,–
CSc1nc2nc3ccc(C)cc3cc2c(=O)[nH]1,1790 nM,–,–,–,–,–
